System: MS2 coat protein
Assay: apparent Kd, MS2 coat protein; higher = weaker binding; RNA-MaP array; FMN 200 µM where present
Outline: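 SNAP-549-labelled MS2 coat protein, doubled from 0.7 or 1.5 nM to 3 µM, was titrated over designs transcribed by stalled E. coli RNA polymerase on Illumina sequencing-chip clusters. Titrations were run without and then with constant ligand in 100 mM Tris-HCl pH 7.5, 80 mM KCl, 4 mM MgCl2, BSA, DTT, yeast tRNA and Tween-20. The apparent Kd is the median of filtered per-cluster fits to green signal normalised to red-channel RNA signal and control-cluster median Fmax.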

[1] = designed as: OFF switch for flavin mononucleotide, no ligand
[2] = ligand present: flavin mononucleotide, designed as: OFF switch for flavin mononucleotide
[3] = designed as: ON switch for flavin mononucleotide, no ligand
[4] = ligand present: flavin mononucleotide, designed as: ON switch for flavin mononucleotide

Sequence | apparent Kd [1] [nM] | apparent Kd [2] [nM] | apparent Kd [3] [nM] | apparent Kd [4] [nM]
CGGGAGUCAGGAUAUACGAACAUGUCGCCAGAUGUCAAGGUACAUGAGGAUCACCCAUGUAGAAGGGAGGAGGG | 60.5 | 32.7 |  | 
UUACAGUGCGGGUAGGAUAUGUAGGGUGGUACAUGAGGAUCACCCAUGUAUCCACCCUUCUACCGGCAGAAGGGCCUGUCACUGC |  |  | 17 | 13.5
UGUUGUAUUACAGGAUAUCUAUUAUUUAUAUUUAGAGAAGGGUAUUCACAUGAGGAUCACCCAUGUAUAUACGAGGAAGUUGUG |  |  | 52.1 | 54
GCACUGGAUGUAGGAUAUCAGGACGAUAAGUCCUGAGAAGGACAUGAGGAUCACCCAUGUGAUUAUACCAGUGCAAAUAAUAUA | 30.7 | 274 |  | 
CGGCCCGAUCGAGGAUAUAAGUCUAGGACAUGAGGAUCACCCAUGUAUGUCUUAGAAGGCGAUCGGGCCAGCCUGUUACAGGCA |  |  | 28.5 | 6.43
UAAACGUUCUAGAAGGUGCUAGCGAUAAGCUAGCAAGGAUAUAGACAUGAGGAUCACCCAUGUCUUUGUGACAUCGACAUACUU | 9.03 | 12.1 |  | 
CGGUAAACCACAGGAUAUGGCUAGUAUAACUAGCCAGAAGGGUGGUCGAAACCAUGUAAAUACAUGAGGAUCACCCAUGUAUCC |  |  | 496 | 47.6
CUCAUUAACAUGAGGAUCACCCAUGUUGGCCAGUCUCACACCAGAAGGCCCGUUGAGCACAGCAGGGAGGAUAUGGGUGACAUA |  |  | 309 | 211
UGUCGGAGCAGAGGAUAUUACAUGAGGAUCACCCAUGUAUGAACCAAUAGCUGGAAACCGCAAUGUAAGAAGGCUGCUCCGACA | 104 | 374 |  | 
AUUUUACAUGAGGAUCACCCAUGUUUUGGCGGGUCAGGAUAUAGAUCGGAUGAGUUCUGGCUAGAAGGGACAUGUA |  |  | 54 | 106
GUGUAGUCAGGAUAUACAUAGGAAGAGAAGAGAAGAUAAGUACAUGAGGAUCACCCAUGUAGAAGGGACAGUGU | 30.6 | 29.6 |  | 
UCAAGUAUGUAGGAUAUGAUGUGAUUUUACAUAUCAGAAGGACGUACAUGAGGAUCACCCAUGUAACUUGCAUG | 112 | 42.2 |  | 
CUUUUGUGAGGAUAUCAGGUGUGCUAGCGUACUGGUACAUCUGAGAAGGCACAUGAGGAUCACCCAUGUUUCUA | 84.9 | 74.2 |  | 
CCACGUGCUCAGAAGGGCUUUAAACACAAAUUAGCAGGAUAUGAGGACCGGUCGUGACAUGAGGAUCACCCAUGUUUUGUCUAG |  |  | 38.6 | 12.2
AACAGUAGAGGAUAUACAUGAGGAUCACCCAUGUGAUAUUUACGUGGCGUACCACGAAGUAGAAGGCUACUGGA | 30.7 | 265 |  | 
CUAUAUAAUACCUCAUGUACAUGAGGAUCACCCAUGUUAACUUAGGAUAUAUUUAUAUUAAUAAAGUAGAAGGAAGUACUAUUU | 23.3 | 19.4 |  | 
CAUGUCCUCACAGGAUAUGCACCACUUUGUGGUGCAGAAGGGUGGAUACAUGAGGAUCACCCAUGUGGACAUGAUAUAUUUAAG |  |  | 708 | 58.4
ACGCUCAGAGGAUAUACAUGAGGAUCACCCAUGUGUUACCGAGGAGUACGGUCGUCACGUAGAAGGCUGGGUAA | 17.9 | 63.2 |  | 
CUUUUACAUGAGGAUCACCCAUGUUAUGGCGGGUCAGGAUAUAGAUCGGAUGCGUUCUGUCUAGAAGGGACAUGUU |  |  | 52.2 | 33.4
UGAUAGGACAGAGGAUAUGCGUGCUGGUGAUACUAGCAAAGUAUCGUGACAUGAGGAUCACCCAUGUAGAAGGCUGUCCUAUCU | 28 | 68.4 |  | 
AUAUCCUAGAUAGGAUAUACUGAGGUUGAAUGGGUAGAAGGAUCGUUAGGGUGGACUACAUGAGGAUCACCCAUGUUGUUUAUU |  |  | 213 | 208

Sequence | apparent Kd [1] [nM] | apparent Kd [2] [nM] | apparent Kd [3] [nM] | apparent Kd [4] [nM]
UCCAGGUAAGGAUAUGGGCUGGACACCGGGUACGGCCAGCACCAGAAGGUACAUGAGGAUCACCCAUGUGUUCC | 54.5 | 274 |  | 
GCUUUAGUAUCACAUGUAUUACAUGAGGAUCACCCAUGUUACUAGGAUAUGUAUUAGAAUUUACAACAGAAGGAGUAAGAAUGU | 7.49 | 8.93 |  | 
GUGUUUGAUGAGGAUAUCGAUGUGGGUACAUAGCGAGAAGGCAUUACAUGAGGAUCACCCAUGUAGUGUGGGUU | 25 | 56.7 |  | 
GUAGCUAUCGGAGGAUAUUCAUACCGUAAACGGACAUGAGGAUCACCCAUGUAGCGAAAGCCUUGGGAGAAGGCCGAUAGCUAC |  |  | 942 | 88.8
GCGAUUUUGUAAGGAUAUACUCUGUGAUGAAGAGUAGAAGGUACUUACAUGAGGAUCACCCAUGUUUAACGAGAUACUAAUCGU |  |  | 42.1 | 21.2
AUCAGCCCGUCAGGAUAUACGUCACUGCGUCAGCAGUGUGGUAAGAUCACAUGAGGAUCACCCAUGUAGAAGGGACGAGCUGAU | 14.2 | 261 |  | 
ACCUCACAUGAGGAUCACCCAUGUUAGGAUAUAUAAUCGUCGGCCUAGGGCCGGAGAUAUAGAAGGAGCAUAAC | 16.9 | 19.7 |  | 
GACAUGGUCCAGAAGGGCUAUUUAUUUAAGUAUGAUUUAGAACAGCAUAGCAGGAUAUGGCUAACAUGAGGAUCACCCAUGUUC |  |  | 20.1 | 13.3
GGUUACACAGGAUAUACAUGAGGAUCACCCAUGUCGAGCCGACCCGGAUGCACCUAAAGUAGAAGGGUGAGCUG | 21.8 | 22.7 |  | 
GUCAGCUCGUGAGGAUAUACAUGUGCUGGAAACAGCACUAAUAGAAUCACAUGAGGAUCACCCAUGUAGAAGGCACGAGCUGAU | 16.9 | 40.8 |  | 
CGCUGUCACGCAGGAUAUGCAUUGGAUUACAAUGCAGAAGGGCGAUUACAUGAGGAUCACCCAUGUGUUGACAGUGAAGAAGAG |  |  | 1240 | 80.6
UCUCAACAUGAGGAUCACCCAUGUGAGGAUAUGAUGCAGCAGUGGUCUACGCUGUGCAUCAGAAGGCACAUGUG | 137 | 48.2 |  | 
AUGGUGACGUAGAAGGGUGACAUGAGGAUCACCCAUGUGCCGAUAUUUCUCGAGAUAUGUCGGCCACAGGAUAUACGUACCAUC |  |  | 39.3 | 83.3
AGGAGACAUGAGGAUCACCCAUGUGCACGGUGAAGAGGAUAUGUGCGUGGAGAGACACGGACAGAAGGCUUAAGAA |  |  | 65.3 | 33
GCAGCUAUUAUUAUACAUGAGGAUCACCCAUGUUACAUGUGUAAGGAUAUUGAUGUUUAUAUAAUCAAGAAGGUACGAUGCUGC |  |  | 12.6 | 8.59
UGUCGGAGCAGAGGAUAUUACAUGAGGAUCACCCAUGUAUGAACCAAUAGCUAGAAACAGCAAUGUAAGAAGGCUGCUCCGACA | 8.97 | 113 |  | 
UGUAAAUUAUUAAGUAAUUAGGCGAAGGAUAUAUAACAUGAGGAUCACCCAUGUACUAAAUUGAAGUAGAAGGUUGAACAUUUC |  |  | 14.5 | 12.9
GCACGGUAAGUGAGGAUAUACCUCUGGAUACAGAGGUAGAAGGCACAUGAGGAUCACCCAUGUCCUAGCCGUGC | 36.7 | 271 |  | 
CAGCCCUGAGGAUAUCCCUACUUGUACAUGAGGAUCACCCAUGUUCUCCUCCGGGCUUCGGGAGAAGGCAGGUCUC | 15.9 | 15.5 |  | 
UGCCUUAGAGGAUAUACAUUGAAUUUGAUUCAUGUAAAACUACAUGAGGAUCACCCAUGUAGAAGGCUAGGGCU | 19.1 | 37.1 |  | 
AUUUAAAAGCAGAAGGGCAAGGUGGAUCCCUCACAUGAGGAUCACCCAUGUCUAGGCUUUACCGUGCAGGAUAUGCAAGUAAUA |  |  | 26 | 58.5

Source: the EternaBench riboswitch data
